From PubChem
A selection: hits, their analogues and other compounds. The true share with any hit is near 2%.
HKDC1 inhibitor = inhibitors of human hexokinase HKDC1 | Q2TB90 | recombinant HKDC1, G6PDH/diaphorase resazurin coupled fluorescence | 340,000 compounds, 0.16% hits | inhibition, % at 20 µM | AID 493160;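 active = inhibition above about 35% when tested at 20 µM, limit read from the data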;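 also: plate controls were DMSO wells with enzyme for no effect and DMSO wells lacking enzyme for full effect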
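Test system: Recombinant HKDC1 (HK5) hexokinase enzyme, produced in-house | Input: HKDC1 at 5 µg/mL | Buffer or medium: Tris pH 8.0 buffer with MgCl2, Tween-20, BSA, BME | Schedule: 90 min reaction incubation at room temperature, dark | Technique: Resazurin-to-resorufin fluorescence via G6PDH and diaphorase coupling, 525/613 nm | Controls: DMSO wells with and without enzyme mix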
PvdQ inh = blocks Pseudomonas aeruginosa PvdQ acylase activity; purified PvdQ acylase, fluorescence plate reader; inhibition, % at 10 µM; 340,000 compounds, 0.063% hits; AID 488965; in the data active = inhibition above about 30%, passing the limit was not always enough;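 also: 0% = vehicle neutral wells and 100% = reference inhibitor wells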
IMP-1 inh = inhibitors of Pseudomonas aeruginosa IMP-1 metallo-beta-lactamase | purified IMP-1, nitrocefin hydrolysis, epi-absorbance fluorescence | inhibition, % at 5.6 µM | 290,000 compounds, 0.45% hits | AID 1556;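 active = inhibition above the mean plus 3 SD of all compounds in the same screening run, cut at about 4.5% in these data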;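 also: 0% = IMP-1 with DMSO and 100% = DMSO wells lacking enzyme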
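System: Purified IMP-1 | Read-out basis: Percent enzyme inhibition | Controls: IMP-1 with DMSO as 0%, enzyme-free DMSO as 100% | Replicates: One well per compound | Doses: 5.6 µM nominal single concentration | Detection: Epi-absorbance fluorescence, 480 nm excitation, 530 nm emission | Incubation: 25 °C, 15 min preincubation, 25 min reaction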
ATG4B inh = blocks human ATG4B protease cleavage of LC3 substrate; 340,000 compounds, 0.51% hits; AID 504462; Q9Y4P1; inhibition, % at 8.33 µM; ATG4B cleavage of LC3-PLA2, NBD-HPC fluorescence, 1 h; in the data active = inhibition above about 40%
VIM-2 inh = inhibitors of Pseudomonas aeruginosa VIM-2 metallo-beta-lactamase. purified VIM-2, nitrocefin hydrolysis, epi-absorbance fluorescence. inhibition, % at 5.6 µM. 290,000 compounds, 0.89% hits. AID 1527;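 active = inhibition above the mean of all tested compounds plus 3 SD, cutoff set per screening run, cut at about 7.5% in these data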;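 also: red hydrolysis product quenches plate fluorescence so inhibitors raise well fluorescence; 0% = enzyme with DMSO and 100% = DMSO without enzyme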
MIN6 prolif = MIN6 beta-cell proliferation induction; MIN6 cells proliferation, ATPlite luminescence, 48 h; cells starved in 0.2% serum; 100% = growth in 10% serum; proliferation, % at 10 µM; 330,000 compounds, 0.29% hits;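 active = compounds whose signal lies at least 3.5 SD above the mean of all wells on their plate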;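 also: 0% = DMSO-treated cells in low-serum medium and 100% = 10% serum control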
VIM-2 inh confirm = VIM-2 inhibition, confirmation assay | inhibition, % at 5.6 µM | purified VIM-2 enzyme, nitrocefin absorbance | AID 1860 | 200 compounds, 73% hits | shares compounds with IMP-1 inh; in the data active = inhibition above about 8%;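 also: 0% = enzyme with vehicle and 100% = no enzyme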
TEM-1 counter = blocks E. coli TEM-1 beta-lactamase, VIM-2 IMP-1 counter-screen | shares compounds with IMP-1 inh | nitrocefin absorbance inhibition | inhibition, % at 5.6 µM | 200 compounds, 50% hits | AID 2184; in the data active = inhibition above about 0.66%
Target sequence (P62593 whole entry, looked up): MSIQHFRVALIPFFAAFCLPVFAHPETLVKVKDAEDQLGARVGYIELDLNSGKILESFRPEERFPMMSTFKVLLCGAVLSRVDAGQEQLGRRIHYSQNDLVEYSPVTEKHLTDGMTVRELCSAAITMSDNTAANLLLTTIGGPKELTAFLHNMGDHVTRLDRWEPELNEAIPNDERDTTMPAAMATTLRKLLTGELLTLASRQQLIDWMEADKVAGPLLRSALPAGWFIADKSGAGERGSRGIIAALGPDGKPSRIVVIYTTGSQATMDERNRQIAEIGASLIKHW
IMP-1 inh conf = confirmation of P. aeruginosa IMP-1 metallo-beta-lactamase inhibitors | shares compounds with IMP-1 inh | purified IMP-1 enzyme, absorbance substrate hydrolysis | inhibition, % at 5.6 µM | 200 compounds, 60% hits; in the data active = inhibition above about 4.9%;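 also: 0% = enzyme with vehicle and 100% = vehicle without enzyme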
* = called active by the depositor; i = inactive; . = no result shown; + = active, no number.

SMILES | HKDC1 inhibitor | PvdQ inh | IMP-1 inh | ATG4B inh | VIM-2 inh | MIN6 prolif | VIM-2 inh confirm | TEM-1 counter | IMP-1 inh conf
CCN(CC)c1ccc2cc(-c3nnc(-c4ccccc4)o3)c(=O)oc2c1 | -7.2 | 1.9 | 8.3* | -16.9 | 8.4* | -0.3 | 33.4* | 43.4* | 25.9*
CCN(CC)c1ccc2cc(-c3nc4ccccc4[nH]3)c(=O)oc2c1 | 7.0 | -11.8 | 17.5* | -14.1 | 13.5* | -6.2 | 60.7* | 104.9* | 59.1*
O=C(NNC(=O)c1ccccc1OCc1ccc(F)cc1)c1ccccc1O | -6.5 | 3.5 | 0.2 | -2.4 | -4.2 | -6.8 | . | . | .
CC(c1ccccc1)n1c(-c2ccccc2F)n[nH]c1=S (stereo not drawn) | 3.6 | -10.0 | 6.4* | -0.8 | 9.1* | -1.5 | 10.6* | -4.2 | 2.2
COc1cccc(C2Nc3ccc4ccccc4c3C3=C2C(=O)CC(C)(C)C3)c1OCC(=O)O (stereo not drawn) | 3.3 | -8.6 | 10.6* | -0.1 | 9.5* | 0.0 | 8.1* | -0.7 | 3.7
Cc1cc(Br)ccc1NC(=O)CNC(=O)CNc1cccc([N+](=O)[O-])c1 | 5.6 | -12.4 | . | 2.7 | . | -1.7 | . | . | .
Cc1ccc2c(c1)c(/C=C/c1cc[n+](C)cc1)c(C)n2C | -4.4 | -6.5 | 8.4* | -2.5 | 25.7* | -4.9 | 30.8* | -1.6 | 2.7
CCOC(=O)NC(=O)C(/C=N/c1sccc1C(=O)OC)=C(\C)O | -6.2 | 8.0 | 8.6* | 11.8 | 7.8* | 0.3 | 10.1* | -2.6 | -2.8
CCCCC(Sc1nc(N)c(NC(=O)c2ccco2)c(=O)[nH]1)C(=O)O (stereo not drawn) | -4.0 | -16.1 | 11.6* | -9.4 | 12.0* | -5.3 | 25.3* | 1.7* | 36.0*
CCn1c(=S)sc2c(=O)n(CC(=O)Nc3ccccc3C(F)(F)F)c(C)nc21 | -1.8 | -13.8 | 41.1* | -7.7 | 21.5* | -2.7 | 18.8* | 0.0 | 23.6*
CCN(CC)CCOC(=O)c1ccc(N/C=C(/C#N)c2nc(-c3cc4ccccc4oc3=O)cs2)cc1 | -3.0 | -11.8 | 12.7* | 23.3 | 41.7* | -6.0 | 52.4* | -5.1 | 11.3*
Cn1c(=O)[nH]c(=O)c2c1nc(NCCCn1ccnc1)n2Cc1ccccc1 | -7.2 | 4.4 | -3.0 | 6.6 | 0.6 | -1.7 | . | . | .
Cc1cc(OCCn2ccnc2)cc(C)c1Cl | 4.3 | 4.0 | -1.3 | 3.1 | -0.3 | 1.4 | . | . | .
CCOC(=O)C1(CCOc2ccccc2)CCN(Cc2cccc3nonc23)CC1 | -1.0 | 7.6 | -2.5 | -3.9 | -5.8 | -4.8 | . | . | .
Cc1ccc(C23CC4CC(CC(C(=O)NN)(C4)C2)C3)cc1 | 2.8 | -0.5 | -4.2 | 2.4 | -3.3 | -2.8 | . | . | .
O=C1c2cccc3c(O)ccc(c23)C(=O)N1Cc1ccco1 | 11.1 | 20.5 | 20.8* | -59.5 | 17.8* | 1.1 | 30.6* | 38.3* | 27.9*
O=C(NCC(=O)N(CC1CCCO1)C1(C(=O)NC2CCCCC2)CCCCC1)c1ccccc1 (stereo not drawn) | 1.5 | -9.8 | -2.7 | -8.8 | -1.9 | -0.7 | . | . | .
COc1ccc2nnc(-c3ccccc3)n2n1 | 4.2 | -11.2 | -3.9 | -6.3 | 0.6 | 2.1 | . | . | .
CC(=O)Nc1sc2c(c1-c1nc3ccccc3s1)CCN(C(C)C)C2 | 25.1 | 13.0 | 4.5* | -8.0 | 17.8* | -6.9 | 15.1* | -3.2 | -1.2
Cc1ccc(NC(=S)Nc2cccc3cnccc23)cc1C | 8.6 | 6.0 | -0.5 | 6.1 | -0.4 | -5.3 | . | . | .
CN(C)C1(CNC(=O)C2CCN(S(=O)(=O)c3cccc(C(F)(F)F)c3)CC2)CCCCC1 | -6.8 | -10.2 | 0.1 | 1.2 | -1.0 | 1.0 | . | . | .
CCN(CC)C(=O)c1cc2c(=O)n3ccccc3nc2s1 | 7.2 | -24.0 | -4.4 | -0.9 | 2.9 | -1.2 | . | . | .
